According to ChEMBL document CHEMBL3085754, “Clicking 3'-azidothymidine into novel potent inhibitors of human immunodeficiency virus” (J Med Chem, 2013):
The source made the active and inactive calls. No cut-off for these calls is given here.

Tests used:
[1] = tested on: Human immunodeficiency virus 1; test: Antiviral activity against wild type Human immunodeficiency virus 1 expressing p24 infected in human HeLa P4/R5 cells up to 10 uM preincubated for 16 hrs prior to virus infection measured after 48 hrs by beta-galactosidase-based single replication cycle assay; format: functional, organism-based
Method in brief: (§1)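 P4R5 indicator cells express CD4, CXCR4, CCR5 and an HIV LTR-driven β-galactosidase reporter, and were kept in DMEM/10% FBS with puromycin. Cells were seeded at 5×10^3 per well and exposed to varying drug concentrations for 16 h. They were then inoculated with 25 ng HIV-1 p24 per well. Infection was quantified 48 h post-infection by fluorescence-based β-galactosidase detection.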

CEM-SS [2] = test: Cytotoxicity against human CEM-SS cells assessed as cell viability at 10 uM after 6 days by MTS assay relative to control; format: cell-based; details: 144 h
[3] = tested on: Human immunodeficiency virus 1; test: Antiviral activity against Human immunodeficiency virus 1 3B infected in human CEM-SS cells assessed as inhibition of virus-induced cytopathic effect at 10 uM after 6 days by MTS assay relative to control; format: functional; details: 144 h
[4] = target: Human immunodeficiency virus type 1 reverse transcriptase (Human immunodeficiency virus 1) (UniProt Q72547); test: Binding affinity to HIV1 reverse transcriptase assessed as compound incorporation into DNA by primer extension assay
[5] = tested on: Human immunodeficiency virus 1; test: Antiviral activity against wild type Human immunodeficiency virus 1 expressing p24 infected in human HeLa P4/R5 cells preincubated for 16 hrs prior to virus infection measured after 48 hrs by beta-galactosidase-based single replication cycle assay; format: functional, organism-based; details: Human immunodeficiency virus 1, P4/R5; method in brief: as §1
[6] = tested on: Human immunodeficiency virus 1; test: Ratio of EC50 for NNRTI-resistant Human immunodeficiency virus 1 to EC50 for wild type Human immunodeficiency virus 1 expressing p24; format: functional
[7] = tested on: Human immunodeficiency virus 1; test: Antiviral activity against NNRTI-resistant Human immunodeficiency virus 1; format: functional, organism-based
[8] = target: Human immunodeficiency virus type 1 reverse transcriptase (Human immunodeficiency virus 1, UniProt Q72547); test: Inhibition of HIV1 reverse transcriptase-mediated [H3]TTP incorporation into poly(rA)-oligo(dT)16 DNA preincubated for 5 mins prior to primer/template and substrate addition by liquid scintillation spectrometric analysis
Method in brief: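 10 nM wt HIV-1 RT preincubated 5 min with inhibitor in DMSO (1% final), then 40 nM poly(rA)-oligo(dT)16 and 10 μM [3H]TTP added. Buffer 50 mM Tris-HCl pH 8.0, 60 mM KCl, 10 mM MgCl2; 20 min at 37°C. Quenched with cold 10% TCA/20 mM pyrophosphate, glass-fibre filtered, washed with TCA and ethanol, incorporation counted by liquid scintillation.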

[9] = tested on: Human immunodeficiency virus 1; test: Antiviral activity against Human immunodeficiency virus 1 3B infected in human CEM-SS cells assessed as inhibition of virus-induced cytopathic effect after 6 days by MTS assay; format: functional, organism-based; details: 144 h
[10] = Therapeutic index, ratio of CC50 for human CEM-SS cells to EC50 for Human immunodeficiency virus 1 3B; format: cell-based; details: read-out: Ratio CC50/EC50
CEM-SS [11] = test: Cytotoxicity against human CEM-SS cells assessed as cell viability after 6 days by MTS assay; format: cell-based; details: cem-ss, 144 h

Compound | Activity (CEM-SS [2]) | inhibition at 10 µM [3] | also measured
COc1ccc2cc(OCc3cnnn3[C@H]3C[C@H](n4cc(C)c(=O)[nH]c4=O)O[C@@H]3CO)ccc2c1 | 100% | 57% | Activity [1]: inactive
Cc1cn([C@H]2C[C@H](n3cc(COc4ccc5ccccc5c4)nn3)[C@@H](CO)O2)c(=O)[nH]c1=O | 100% | 0% | –
Cc1cn([C@H]2C[C@H](n3nncc3CO)[C@@H](CO)O2)c(=O)[nH]c1=O | 100% | 0% | –
Cc1cn([C@H]2C[C@H](n3cc(-c4ccc(Cl)cc4)nn3)[C@@H](CO)O2)c(=O)[nH]c1=O | 100% | 0% | –
Cc1cn([C@H]2C[C@H](n3cc(-c4ccc(Oc5ccccc5)cc4)nn3)[C@@H](CO)O2)c(=O)[nH]c1=O | 100% | 0% | –
Cc1cn([C@H]2C[C@H](n3cc(-c4ccc(Cl)c(Cl)c4)nn3)[C@@H](CO)O2)c(=O)[nH]c1=O | 100% | 6% | –
Cc1cn([C@H]2C[C@H](O)[C@@H](COP(=O)(O)OP(=O)(O)OP(=O)(O)O)O2)c(=O)[nH]c1=O | – | – | Activity [4]: Active
COc1ccc2ccc(OCc3cnnn3[C@H]3C[C@H](n4cc(C)c(=O)[nH]c4=O)O[C@@H]3CO)cc2c1 | 99% | 10% | –
COc1ccc2ccc(OCc3cn([C@H]4C[C@H](n5cc(C)c(=O)[nH]c5=O)O[C@@H]4CO)nn3)cc2c1 | 100% | 0% | –
Cc1cn([C@H]2C[C@H](N=[N+]=[N-])[C@@H](COP(=O)(O)OP(=O)(O)OP(=O)(O)O)O2)c(=O)[nH]c1=O | – | – | Activity [4]: Active
Cc1cn([C@H]2C[C@H](n3cc(-c4ccnc5ccccc45)nn3)[C@@H](CO)O2)c(=O)[nH]c1=O | 100% | 44% | –
Cc1cn([C@H]2C[C@H](n3cc(-c4ccc5[nH]ccc5c4)nn3)[C@@H](CO)O2)c(=O)[nH]c1=O | 100% | 35% | –
Cc1cn([C@H]2C[C@H](n3cc(-c4cc5ccccc5c5ccccc45)nn3)[C@@H](CO)O2)c(=O)[nH]c1=O | 100% | 42% | EC50 [5]: 4.7 µM; Ratio EC50 [6]: 0.2; EC50 [7]: 1 µM
Cc1cn([C@H]2C[C@H](n3nncc3-c3ccc(Cl)c(Cl)c3)[C@@H](CO)O2)c(=O)[nH]c1=O | 100% | 31% | Activity [1]: inactive
COc1ccc2cc(OCc3cn([C@H]4C[C@H](n5cc(C)c(=O)[nH]c5=O)O[C@@H]4CO)nn3)ccc2c1 | 100% | 0% | –
Cc1cn([C@H]2C[C@H](n3nncc3COc3cccc4ccccc34)[C@@H](CO)O2)c(=O)[nH]c1=O | 93% | 42% | Activity [1]: inactive
Cc1cn([C@H]2C[C@H](n3nncc3-c3ccc4[nH]ccc4c3)[C@@H](CO)O2)c(=O)[nH]c1=O | 82% | 12% | –
Cc1cn([C@H]2C[C@H](n3cc(-c4ccccc4)nn3)[C@@H](CO)O2)c(=O)[nH]c1=O | 100% | 24% | –
Cc1cn([C@H]2C[C@H](n3nncc3C3CC3)[C@@H](CO)O2)c(=O)[nH]c1=O | 100% | 17% | –
Cc1cn([C@H]2C[C@H](n3nncc3C3CCCCC3)[C@@H](CO)O2)c(=O)[nH]c1=O | 88% | 43% | Activity [1]: inactive
Cc1cn([C@H]2C[C@H](n3cc(C4(O)c5ccccc5-c5ccccc54)nn3)[C@@H](CO)O2)c(=O)[nH]c1=O | 100% | 11% | –
Cc1cn([C@H]2C[C@H](n3nncc3-c3ccccc3)[C@@H](CO)O2)c(=O)[nH]c1=O | 100% | 44% | –

Compound | Activity (CEM-SS [2]) | inhibition at 10 µM [3] | also measured
Cc1cn([C@H]2C[C@H](n3cc(CO)nn3)[C@@H](CO)O2)c(=O)[nH]c1=O | 100% | 5% | –
Cc1cn([C@H]2C[C@H](n3nncc3-c3cc4ccccc4c4ccccc34)[C@@H](COP(=O)(O)OP(=O)(O)OP(=O)(O)O)O2)c(=O)[nH]c1=O | – | – | IC50 [8]: 11.8 µM
COc1ccc2cc(-c3cnnn3[C@H]3C[C@H](n4cc(C)c(=O)[nH]c4=O)O[C@@H]3CO)ccc2c1 | 100% | 43% | EC50 [5]: 4.1 µM; Ratio EC50 [6]: 0.4; EC50 [7]: 1.8 µM
Cc1cn([C@H]2C[C@H](n3nncc3-c3ccc(Oc4ccccc4)cc3)[C@@H](CO)O2)c(=O)[nH]c1=O | 97% | 67% | Activity [1]: inactive
Cc1cn([C@H]2C[C@H](n3nncc3COc3ccccc3)[C@@H](CO)O2)c(=O)[nH]c1=O | 100% | 51% | –
Cc1cn([C@H]2C[C@H](n3cc(C4CCCCC4)nn3)[C@@H](CO)O2)c(=O)[nH]c1=O | 100% | 0% | –
Cc1cn([C@H]2C[C@H](n3nncc3COc3ccc4ccccc4c3)[C@@H](CO)O2)c(=O)[nH]c1=O | 95% | 88% | EC50 [9]: 1.9 µM; EC50 [5]: > 5 µM; selectivity ratio [10]: 37; Ratio EC50 [6]: <0.5; EC50 [7]: 2.4 µM; CC50 (CEM-SS [11]): 70 µM
Cc1cn([C@H]2C[C@H](n3cc(-c4ccc(-c5ccccc5)cc4)nn3)[C@@H](CO)O2)c(=O)[nH]c1=O | 88% | 91% | –
Cc1cn([C@H]2C[C@H](n3nncc3-c3ccc4ccccc4c3)[C@@H](CO)O2)c(=O)[nH]c1=O | 100% | 37% | –
COc1ccc2cc(-c3cn([C@H]4C[C@H](n5cc(C)c(=O)[nH]c5=O)O[C@@H]4CO)nn3)ccc2c1 | 95% | 35% | –
Cc1cn([C@H]2C[C@H](n3nncc3C3(O)c4ccccc4-c4ccccc43)[C@@H](CO)O2)c(=O)[nH]c1=O | 97% | 0% | –
Cc1cn([C@H]2C[C@H](n3cc(-c4cccc5ccccc45)nn3)[C@@H](CO)O2)c(=O)[nH]c1=O | 100% | 1% | –
COC(=O)C(Cc1ccc(OCc2cn([C@H]3C[C@H](n4cc(C)c(=O)[nH]c4=O)O[C@@H]3CO)nn2)cc1)NC(=O)OC(C)(C)C (stereo not given in full) | 99% | 0% | –
Cc1cn([C@H]2C[C@H](n3cc(-c4ccc5ccccc5c4)nn3)[C@@H](CO)O2)c(=O)[nH]c1=O | 98% | 33% | EC50 [5]: 7.2 µM; Ratio EC50 [6]: 0.3; EC50 [7]: 2.1 µM
Cc1cn([C@H]2C[C@H](n3nncc3-c3cc4ccccc4c4ccccc34)[C@@H](CO)O2)c(=O)[nH]c1=O | 100% | 100% | EC50 [9]: 0.1 µM; EC50 [5]: > 5 µM; selectivity ratio [10]: 210; CC50 (CEM-SS [11]): 21 µM
Cc1cn([C@H]2C[C@H](n3cc(COc4ccccc4)nn3)[C@@H](CO)O2)c(=O)[nH]c1=O | 85% | 7% | –
Cc1cn([C@H]2C[C@H](n3cc(C4CC4)nn3)[C@@H](CO)O2)c(=O)[nH]c1=O | 100% | 1% | –
COC(=O)C(Cc1ccc(OCc2cnnn2[C@H]2C[C@H](n3cc(C)c(=O)[nH]c3=O)O[C@@H]2CO)cc1)NC(=O)OC(C)(C)C (stereo not given in full) | 90% | 17% | –
Cc1cn([C@H]2C[C@H](n3cc(COc4cccc5ccccc45)nn3)[C@@H](CO)O2)c(=O)[nH]c1=O | 100% | 5% | –
Cc1cn([C@H]2C[C@H](n3nncc3-c3ccnc4ccccc34)[C@@H](CO)O2)c(=O)[nH]c1=O | 94% | 74% | –
Cc1cn([C@H]2C[C@H](n3nncc3-c3ccc(-c4ccccc4)cc3)[C@@H](CO)O2)c(=O)[nH]c1=O | 80% | 63% | Activity [1]: inactive
Cc1cn([C@H]2C[C@H](n3nncc3-c3ccc(Cl)cc3)[C@@H](CO)O2)c(=O)[nH]c1=O | 100% | 23% | –
